Measurements reported in PMC9064907 (RSC Advances, 2019).
Like-named read-outs stand apart in the source and are kept apart here.

Legend:
[1] = tested on: HCT-116 (human colorectal carcinoma); test: MTT cytotoxicity assay, HCT-116; type: cell-based; settings: for IC50: read-out: IC50 (µM) ± SD HCT-116; for Therapeutic index (TI) HCT-116: TI = IC50 against normal cells (RPE-1)/IC50 against cancer cells (HCT-116)
Summary of the method: (§1)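 Cells were kept in DMEM with 10% heat-inactivated FBS and penicillin/streptomycin at 37 °C under 5% CO2. MTT (2.5 mg mL−1) was added for 4 h, formazan dissolved in DMSO and A570 read. Viability is % of untreated control. Triplicates were repeated on three days; mean ± SD; IC50 by probit analysis.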

[2] = tested on: MCF-7 (human breast adenocarcinoma); test: MTT cytotoxicity assay, MCF-7; type: cell-based; settings: for IC50: read-out: IC50 (µM) ± SD MCF-7; for Therapeutic index (TI) MCF-7: TI = IC50 against normal cells (RPE-1)/IC50 against cancer cells (MCF-7)
Summary of the method: as §1

[3] = tested on: RPE-1 (human normal Retina pigmented epithelium); test: MTT cytotoxicity assay, RPE-1 normal cells; type: cell-based; settings: read-out: IC50 (µM) ± SD RPE-1
Summary of the method: as §1

MCF-7 cells [4] = test: Apoptosis detection by fluorescent Hoechst 33258 staining; type: cell-based, human; settings: MCF-7, treated at IC50 (2: 18.7 µM; 14: 15.6 µM), 24 h
MCF-7 cells [5] = test: Apoptosis quantification by flow cytometry; type: cell-based, human; settings: MCF-7, treated at IC50 (2: 18.7 µM; 14: 15.6 µM), 24 h; for apoptosis percentage, early apoptosis: control 1.84 ± 0.63; for apoptosis percentage, late apoptosis: control 2.94 ± 0.5%
[6] = MTT assay, 48 h, normal RPE-1 cells

CSc1nc(N)n(-c2ccc(C(=O)O)cc2)n1 [Compound 1, 4-(5-Amino-3-(methylthio)-1H-1,2,4-triazol-1-yl)benzoic acid]
IC50 ([1]; Homo sapiens, HCT-116, 48 h): 41.8 ± 6.5 µM
Therapeutic index (TI) HCT-116 [1]: 1.5
IC50 ([2]; Homo sapiens, MCF7, 48 h): 32.9 ± 5.3 µM
Therapeutic index (TI) MCF-7 [2]: 1.9
IC50 ([3]; Homo sapiens, RPE-1, 48 h): 61 ± 13.9 µM

Nc1nc(Oc2ccccc2)nn1-c1ccc(C(=O)O)cc1 [Compound 2, 4-(5-Amino-3-phenoxy-1H-1,2,4-triazol-1-yl)benzoic acid]
IC50 ([1]; Homo sapiens, HCT-116, 48 h): 25.7 ± 4.1 µM
Therapeutic index (TI) HCT-116 [1]: 2.4
IC50 ([2]; Homo sapiens, MCF7, 48 h): 18.7 ± 3.5 µM
Therapeutic index (TI) MCF-7 [2]: 3.3
IC50 ([3]; Homo sapiens, RPE-1, 48 h): 61.2 ± 10.9 µM
Nuclear morphological changes (Hoechst 33258) (MCF-7 cells [4]): DNA fragmentation and typical marks of apoptosis are evident
apoptosis percentage, early apoptosis (MCF-7 cells [5]): 17.82 ± 1.30%
apoptosis percentage, late apoptosis (MCF-7 cells [5]): 24.91 ± 1.98%

CSc1nc(/N=C/c2cc(C)ccc2O)n(-c2ccc(C(=O)O)cc2)n1 [Compound 3, (E)-4-(5-((2-Hydroxy-5-methylbenzylidene)amino)-3-(methylthio)-1H-1,2,4-triazol-1-yl)benzoic acid]
IC50 ([1]; Homo sapiens, HCT-116, 48 h): 36 ± 6.1 µM
Therapeutic index (TI) HCT-116 [1]: 1.2
IC50 ([2]; Homo sapiens, MCF7, 48 h): 23.9 ± 1.6 µM
Therapeutic index (TI) MCF-7 [2]: 1.8
IC50 ([3]; Homo sapiens, RPE-1, 48 h): 43.9 ± 10.5 µM

COc1ccc(O)c(/C=N/c2nc(SC)nn2-c2ccc(C(=O)O)cc2)c1 [Compound 4, (E)-4-(5-((2-Hydroxy-5-methoxybenzylidene)amino)-3-(methylthio)-1H-1,2,4-triazol-1-yl)benzoic acid]
IC50 ([1]; Homo sapiens, HCT-116, 48 h): 35.2 ± 5.2 µM
Therapeutic index (TI) HCT-116 [1]: 1.6
IC50 ([2]; Homo sapiens, MCF7, 48 h): 27.3 ± 4.2 µM
Therapeutic index (TI) MCF-7 [2]: 2.0
IC50 ([3]; Homo sapiens, RPE-1, 48 h): 55.3 ± 11.1 µM

CSc1nc(/N=C/c2cc([N+](=O)[O-])ccc2O)n(-c2ccc(C(=O)O)cc2)n1 [Compound 5, (E)-4-(5-((2-Hydroxy-5-nitrobenzylidene)amino)-3-(methylthio)-1H-1,2,4-triazol-1-yl)benzoic acid]
IC50 ([1]; Homo sapiens, HCT-116, 48 h): 24 ± 4.5 µM
Therapeutic index (TI) HCT-116 [1]: 2.5
IC50 ([2]; Homo sapiens, MCF7, 48 h): 20 ± 4.1 µM
Therapeutic index (TI) MCF-7 [2]: 3.0
IC50 ([3]; Homo sapiens, RPE-1, 48 h): 60.2 ± 12.8 µM

CSc1nc(/N=C/c2cc(Br)ccc2O)n(-c2ccc(C(=O)O)cc2)n1 [Compound 6, (E)-4-(5-((5-Bromo-2-hydroxybenzylidene)amino)-3-(methylthio)-1H-1,2,4-triazol-1-yl)benzoic acid]
IC50 ([1]; Homo sapiens, HCT-116, 48 h): 37.6 ± 6.4 µM
Therapeutic index (TI) HCT-116 [1]: 1.6
IC50 ([2]; Homo sapiens, MCF7, 48 h): 31.3 ± 5.1 µM
Therapeutic index (TI) MCF-7 [2]: 1.9
IC50 ([3]; Homo sapiens, RPE-1, 48 h): 59.4 ± 11.7 µM

COc1cc(/C=N/c2nc(SC)nn2-c2ccc(C(=O)O)cc2)ccc1O [Compound 7, (E)-4-(5-((4-Hydroxy-3-methoxybenzylidene)amino)-3-(methylthio)-1H-1,2,4-triazol-1-yl)benzoic acid]
IC50 ([1]; Homo sapiens, HCT-116, 48 h): 29.8 ± 4.2 µM
Therapeutic index (TI) HCT-116 [1]: 2.1
IC50 ([2]; Homo sapiens, MCF7, 48 h): 29.4 ± 5.3 µM
Therapeutic index (TI) MCF-7 [2]: 2.1
IC50 ([3]; Homo sapiens, RPE-1, 48 h): 61.1 ± 12.5 µM

CSc1nc(/N=C/c2cccc(O)c2)n(-c2ccc(C(=O)O)cc2)n1 [Compound 8, (E)-4-(5-((3-Hydroxybenzylidene)amino)-3-(methylthio)-1H-1,2,4-triazol-1-yl)benzoic acid]
IC50 ([1]; Homo sapiens, HCT-116, 48 h): 34.6 ± 6.1 µM
Therapeutic index (TI) HCT-116 [1]: 2.0
IC50 ([2]; Homo sapiens, MCF7, 48 h): 31.2 ± 5.6 µM
Therapeutic index (TI) MCF-7 [2]: 2.2
IC50 ([3]; Homo sapiens, RPE-1, 48 h): 70.1 ± 15.3 µM

CSc1nc(/N=C/c2ccc(O)cc2)n(-c2ccc(C(=O)O)cc2)n1 [Compound 9, (E)-4-(5-((4-Hydroxybenzylidene)amino)-3-(methylthio)-1H-1,2,4-triazol-1-yl)benzoic acid]
IC50 ([1]; Homo sapiens, HCT-116, 48 h): 39.1 ± 5.6 µM
Therapeutic index (TI) HCT-116 [1]: 1.7
IC50 ([2]; Homo sapiens, MCF7, 48 h): 34.8 ± 5.5 µM
Therapeutic index (TI) MCF-7 [2]: 2.0
IC50 ([3]; Homo sapiens, RPE-1, 48 h): 68 ± 16.7 µM

Cc1ccc(O)c(/C=N/c2nc(Oc3ccccc3)nn2-c2ccc(C(=O)O)cc2)c1 [Compound 10, (E)-4-(5-((2-Hydroxy-5-methylbenzylidene)amino)-3-phenoxy-1H-1,2,4-triazol-1-yl)benzoic acid]
IC50 ([1]; Homo sapiens, HCT-116, 48 h): 33.7 ± 5.2 µM
Therapeutic index (TI) HCT-116 [1]: 2.2
IC50 ([2]; Homo sapiens, MCF7, 48 h): 30.3 ± 5.3 µM
Therapeutic index (TI) MCF-7 [2]: 2.4
IC50 ([3]; Homo sapiens, RPE-1, 48 h): 74 ± 16.5 µM

COc1ccc(O)c(/C=N/c2nc(Oc3ccccc3)nn2-c2ccc(C(=O)O)cc2)c1 [Compound 11, (E)-4-(5-((2-Hydroxy-5-methoxybenzylidene)amino)-3-phenoxy-1H-1,2,4-triazol-1-yl)benzoic acid]
IC50 ([1]; Homo sapiens, HCT-116, 48 h): 33.1 ± 4.4 µM
Therapeutic index (TI) HCT-116 [1]: 1.8
IC50 ([2]; Homo sapiens, MCF7, 48 h): 27.5 ± 4.1 µM
Therapeutic index (TI) MCF-7 [2]: 2.1
IC50 ([3]; Homo sapiens, RPE-1, 48 h): 58.5 ± 10.7 µM

O=C(O)c1ccc(-n2nc(Oc3ccccc3)nc2/N=C/c2cc([N+](=O)[O-])ccc2O)cc1 [Compound 12, (E)-4-(5-((2-Hydroxy-5-nitrobenzylidene)amino)-3-phenoxy-1H-1,2,4-triazol-1-yl)benzoic acid]
IC50 ([1]; Homo sapiens, HCT-116, 48 h): 26.8 ± 4.5 µM
Therapeutic index (TI) HCT-116 [1]: 2.3
IC50 ([2]; Homo sapiens, MCF7, 48 h): 21.6 ± 3.1 µM
Therapeutic index (TI) MCF-7 [2]: 2.9
IC50 ([3]; Homo sapiens, RPE-1, 48 h): 62.8 ± 13.9 µM

CSc1nc(NC(=S)NCc2ccccc2)n(-c2ccc(C(=O)O)cc2)n1 [Compound 13, 4-(3-(Methylthio)-5-(3-benzylylthioureido)-1H-1,2,4-triazol-1-yl)benzoic acid]
Therapeutic index (TI) HCT-116 [1]: 2.1
IC50 ([1]; MTT assay, 48 h, HCT-116): 30.1 ± 4.1 µM
Therapeutic index (TI) MCF-7 [2]: 2.7
IC50 ([2]; MTT assay, 48 h, MCF-7): 23.4 ± 4.6 µM
IC50 [3, 6]: 63.9 ± 13.5 µM

CSc1nc(NC(=S)NCCc2ccccc2)n(-c2ccc(C(=O)O)cc2)n1 [Compound 14, 4-(3-(Methylthio)-5-(3-phenethylthioureido)-1H-1,2,4-triazol-1-yl)benzoic acid]
IC50 ([1]; Homo sapiens, HCT-116, 48 h): 28.3 ± 5.2 µM
Therapeutic index (TI) HCT-116 [1]: 1.6
IC50 ([2]; Homo sapiens, MCF7, 48 h): 15.6 ± 2.2 µM
Therapeutic index (TI) MCF-7 [2]: 2.9
IC50 ([3]; Homo sapiens, RPE-1, 48 h): 45.8 ± 8.9 µM
Nuclear morphological changes (Hoechst 33258) (MCF-7 cells [4]): DNA fragmentation and typical marks of apoptosis are evident
apoptosis percentage, early apoptosis (MCF-7 cells [5]): 29.11 ± 1.44%
apoptosis percentage, late apoptosis (MCF-7 cells [5]): 45.47 ± 2.10%

O=C(O)c1ccc(-n2nc(Oc3ccccc3)nc2NC(=S)NCc2ccccc2)cc1 [Compound 15, 4-(5-(3-Benzylylthioureido)(3-phenoxy)-1H-1,2,4-triazol-1-yl)benzoic acid]
Therapeutic index (TI) HCT-116 [1]: 3.8
IC50 ([1]; MTT assay, 48 h, HCT-116): 23.9 ± 4.5 µM
Therapeutic index (TI) MCF-7 [2]: 3.8
IC50 ([2]; MTT assay, 48 h, MCF-7): 24 ± 4.3 µM
IC50 [3, 6]: 91.6 ± 15.9 µM

COC(=O)c1ccc(-n2nc(SC)nc2N)cc1 [Compound 16, methyl 4-(5-amino-3-(methylthio)-1H-1,2,4-triazol-1-yl)benzoate]
IC50 ([1]; Homo sapiens, HCT-116, 48 h): 37.3 ± 6.1 µM
Therapeutic index (TI) HCT-116 [1]: 1.0
IC50 ([2]; Homo sapiens, MCF7, 48 h): 23.4 ± 3.5 µM
Therapeutic index (TI) MCF-7 [2]: 1.7
IC50 ([3]; Homo sapiens, RPE-1, 48 h): 39.1 ± 9.9 µM

CS(=O)(=O)c1nc(N)n(-c2ccc(C(=O)O)cc2)n1 [Compound 17, 4-(5-amino-3-(methylsulfonyl)-1H-1,2,4-triazol-1-yl) benzoic acid]
IC50 ([1]; Homo sapiens, HCT-116, 48 h): 34.2 ± 5.2 µM
Therapeutic index (TI) HCT-116 [1]: 1.4
IC50 ([2]; Homo sapiens, MCF7, 48 h): 21.9 ± 4.2 µM
Therapeutic index (TI) MCF-7 [2]: 2.2
IC50 ([3]; Homo sapiens, RPE-1, 48 h): 48.5 ± 9.8 µM

COc1cccc2c1C(=O)c1c(O)c3c(c(O)c1C2=O)C[C@@](O)(C(=O)CO)C[C@@H]3O[C@H]1C[C@H](N)[C@H](O)[C@H](C)O1 [Doxorubicin, reference compound]
IC50 ([1]; Homo sapiens, HCT-116, 48 h): 22.6 ± 3.9 µM
Therapeutic index (TI) HCT-116 [1]: 2.8
IC50 ([2]; Homo sapiens, MCF7, 48 h): 19.7 ± 3.1 µM
Therapeutic index (TI) MCF-7 [2]: 3.3
IC50 ([3]; Homo sapiens, RPE-1, 48 h): 64 ± 13.2 µM
